Test results taken from ChEMBL document CHEMBL1221233, “4''-O-(omega-Quinolylamino-alkylamino)propionyl derivatives of selected macrolides with the activity against the key erythromycin resistant respiratory pathogens” (2010).
≈ marks a conversion by molar mass, not a printed value.

Tests used:
Type in all cases: functional
[1] = test system: Streptococcus pneumoniae; assay: Antibacterial activity against efflux-mediated macrolide-resistance Streptococcus pneumoniae Ci137 by broth microdilution method
Outline: (§1)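 MIC by CLSI broth microdilution. In the streptococcal medium, 5% horse serum replaced lysed blood. Compounds were tested as two-fold serial dilutions. Strains were first grown on Columbia agar with 5% sheep blood. The MIC was read as the lowest concentration inhibiting growth.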

[2] = test system: Streptococcus pneumoniae; assay: Antibacterial activity against inducible resistance to macrolide and constitutive resistance to lincosamide Streptococcus pneumoniae 134 GR M by broth microdilution method; outline: as §1
[3] = test system: Staphylococcus aureus; assay: Antibacterial activity against efflux-mediated macrolide-resistance Staphylococcus aureus PK1 by broth microdilution method
Outline: (§2)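 Staphylococci were grown on Mueller-Hinton agar and then tested by CLSI-guideline broth microdilution against two-fold serial dilutions of compound. The result was recorded as the minimum inhibitory concentration.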

[4] = test system: Streptococcus pyogenes; assay: Antibacterial activity against efflux-mediated macrolide-resistance Streptococcus pyogenes 2 Finland by broth microdilution method; outline: as §1
[5] = test system: Staphylococcus aureus; assay: Antibacterial activity against inducible resistance to macrolide, licosamide and streptogramin Staphylococcus aureus 90256 by broth microdilution method; outline: as §2
[6] = test system: Streptococcus pneumoniae; assay: Antibacterial activity against constitutive MLS resistance Streptococcus pneumoniae 58 by broth microdilution method; outline: as §1
[7] = test system: Haemophilus influenzae; assay: Antibacterial activity against Haemophilus influenzae ATCC 49247 by broth microdilution method
Outline: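 MIC by broth microdilution following CLSI guidelines, expressed in units of lg/mL. Twofold dilutions prepared in 96-well plates. H. influenzae grown on Mueller-Hinton chocolate agar before testing.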

[8] = test system: Streptococcus pyogenes; assay: Antibacterial activity against constitutive MLS resistance sStreptococcus pyogenes 166 GR-Micro by broth microdilution method; outline: as §1

Structure (SMILES) | MIC [1] | MIC [2] | MIC [3] | MIC [4] | MIC [5] | MIC [6] | MIC [7] | MIC [8]
CC[C@H]1OC(=O)[C@H](C)[C@@H](O[C@H]2C[C@@](C)(OC)[C@@H](OC(=O)CCNCCCCNc3cc4c(cc3F)c(=O)c(C(=O)O)cn4C3CC3)[C@H](C)O2)[C@H](C)[C@@H](O[C@@H]2O[C@H](C)C[C@H](N(C)C)[C@H]2O)[C@](C)(O)C[C@@H](C)C(=O)[C@H](C)[C@@H](O)[C@]1(C)O | ≤ 0.125 µg/mL | 2 µg/mL (≈ 1.78 µM) | 2 µg/mL (≈ 1.78 µM) | ≤ 0.125 µg/mL | > 64 µg/mL | 8 µg/mL (≈ 7.13 µM) | 2 µg/mL (≈ 1.78 µM) | 8 µg/mL (≈ 7.13 µM)
CC[C@H]1OC(=O)[C@H](C)[C@@H](O[C@H]2C[C@@](C)(OC)[C@@H](OC(=O)CCNCCCCNc3ccc4c(=O)c(C(=O)O)cn(C5CC5)c4c3)[C@H](C)O2)[C@H](C)[C@@H](O[C@@H]2O[C@H](C)C[C@H](N(C)C)[C@H]2O)[C@](C)(O)C[C@@H](C)CN(C)[C@H](C)[C@@H](O)[C@]1(C)O | 0.5 µg/mL (≈ 0.447 µM) | 8 µg/mL (≈ 7.15 µM) | 2 µg/mL (≈ 1.79 µM) | 1 µg/mL (≈ 0.894 µM) | 8 µg/mL (≈ 7.15 µM) | 4 µg/mL (≈ 3.58 µM) | 8 µg/mL (≈ 7.15 µM) | 4 µg/mL (≈ 3.58 µM)
CC[C@H]1OC(=O)[C@H](C)[C@@H](O[C@H]2C[C@@](C)(OC)[C@@H](OC(=O)CCNCCCCNc3ccc4c(=O)c(C(=O)O)cn(C)c4c3)[C@H](C)O2)[C@H](C)[C@@H](O[C@@H]2O[C@H](C)C[C@H](N(C)C)[C@H]2O)[C@](C)(O)C[C@@H](C)CN(C)[C@H](C)[C@@H](O)[C@]1(C)O | 2 µg/mL (≈ 1.83 µM) | 32 µg/mL (≈ 29.3 µM) | 8 µg/mL (≈ 7.32 µM) | 4 µg/mL (≈ 3.66 µM) | > 64 µg/mL | 32 µg/mL (≈ 29.3 µM) | 16 µg/mL (≈ 14.6 µM) | 8 µg/mL (≈ 7.32 µM)
CC[C@H]1OC(=O)[C@H](C)[C@@H](O[C@H]2C[C@@](C)(OC)[C@@H](OC(=O)CCN(C)CCNc3cc4c(=O)c(C(=O)O)cn(C5CC5)c4cc3Cl)[C@H](C)O2)[C@H](C)[C@@H](O[C@@H]2O[C@H](C)C[C@H](N(C)C)[C@H]2O)[C@](C)(O)C[C@@H](C)CN(C)[C@H](C)[C@H]2OC(=O)O[C@@]21C | ≤ 0.125 µg/mL | 2 µg/mL (≈ 1.72 µM) | 1 µg/mL (≈ 0.858 µM) | ≤ 0.125 µg/mL | 2 µg/mL (≈ 1.72 µM) | 1 µg/mL (≈ 0.858 µM) | 4 µg/mL (≈ 3.43 µM) | 1 µg/mL (≈ 0.858 µM)
CC[C@H]1OC(=O)[C@H](C)[C@@H](O[C@H]2C[C@@](C)(OC)[C@@H](OC(=O)CCNCCNc3cc4c(cc3F)c(=O)c(C(=O)O)cn4C3CC3)[C@H](C)O2)[C@H](C)[C@@H](O[C@@H]2O[C@H](C)C[C@H](N(C)C)[C@H]2O)[C@](C)(O)C[C@@H](C)CN(C)[C@H](C)[C@H]2OC(=O)O[C@@]21C | ≤ 0.125 µg/mL | ≤ 0.125 µg/mL | 0.25 µg/mL (≈ 0.22 µM) | ≤ 0.125 µg/mL | 1 µg/mL (≈ 0.882 µM) | ≤ 0.125 µg/mL | 2 µg/mL (≈ 1.76 µM) | ≤ 0.125 µg/mL
CC[C@H]1OC(=O)[C@H](C)[C@@H](O[C@H]2C[C@@](C)(OC)[C@@H](O)[C@H](C)O2)[C@H](C)[C@@H](O[C@@H]2O[C@H](C)C[C@H](N(C)C)[C@H]2O)[C@](C)(OC)C[C@@H](C)C(=O)[C@H](C)[C@@H](O)[C@]1(C)O [CLARITHROMYCIN] | 4 µg/mL (≈ 5.35 µM) | > 64 µg/mL | > 64 µg/mL | 4 µg/mL (≈ 5.35 µM) | > 64 µg/mL | > 16 µg/mL | 8 µg/mL (≈ 10.7 µM) | > 16 µg/mL
CC[C@H]1OC(=O)[C@H](C)[C@@H](O[C@H]2C[C@@](C)(OC)[C@@H](OC(=O)CCNCCNc3cc4c(=O)c(C(=O)OC)cn(C5CC5)c4cc3Cl)[C@H](C)O2)[C@H](C)[C@@H](O[C@@H]2O[C@H](C)C[C@H](N(C)C)[C@H]2O)[C@](C)(O)C[C@@H](C)CN(C)[C@H](C)[C@@H](O)[C@]1(C)O | ≤ 0.125 µg/mL | ≤ 0.125 µg/mL | 8 µg/mL (≈ 7.02 µM) | ≤ 0.125 µg/mL | > 64 µg/mL | ≤ 0.125 µg/mL | 8 µg/mL (≈ 7.02 µM) | ≤ 0.125 µg/mL
